Experiment: Toxicity liver stage against HepG2, at 10uM
Type: cell-based
Design: test concentration 10 uM, cell line HepG2-A16-CD81EGFP
Details: human, HepG2-A16-CD81EGFP cells; read-out: INHIBITION
Outline: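 Uninfected HepG2-A16-CD81EGFP cells, 3 × 10^3 per well, 1536-well, plated on prespotted compound at 10 μM final, parasite-free screening media added to match infected plates; puromycin 10 μM positive, DMSO 0.5% negative; run in parallel with 48 h PbLuc assay at 37 °C, 5% CO2; viability by CellTiter-Glo luminescence, normalized to controls.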

COc1ccc(Cl)cc1-c1nc(N)nc(N(C)C)n1
cytotoxicity at 10 µM: -4.01%

CC1CCCN(Cc2coc(-c3cccc(F)c3)n2)C1 (configuration not stated)
cytotoxicity at 10 µM: -16.7%

COc1ccc(CN(C)C(=O)CSc2nnc(N)s2)c(OC)c1OC
cytotoxicity at 10 µM: 7.59%

N#Cc1cccnc1N1CCN(C(=O)CCC(=O)c2cccs2)CC1
cytotoxicity at 10 µM: -8.7%

CC(=O)Nc1ccc(C(=O)NCCCn2cccc2)cc1
cytotoxicity at 10 µM: -2.66%

COC1(CNC(=O)NCc2ccccc2)CCSC1 (configuration not stated)
cytotoxicity at 10 µM: -2.42%

O=S(=O)(NCCn1ccc(-c2cccs2)n1)C1CC1
cytotoxicity at 10 µM: -0.297%

CC(C)CN1C[C@@H]2CN(S(=O)(=O)c3cccs3)C[C@@H]2C1=O
cytotoxicity at 10 µM: 4.09%

COCCN1C(=O)CCC12CCCN(C(=O)NC(C)C)CC2 (configuration not stated)
cytotoxicity at 10 µM: 1.32%

Cc1ccc(CN2C[C@H]3C[C@H](C(=O)NCC4CC4)N(C)[C@H]3C2)o1
cytotoxicity at 10 µM: -3.13%

CCOCC1COCCC12CCN(C(=O)CS(C)(=O)=O)CC2 (configuration not stated)
cytotoxicity at 10 µM: -1.99%

c1cnc(NCc2noc3c2CN(C2CCOC2)CC3)nc1 (configuration not stated)
cytotoxicity at 10 µM: -3.71%

COc1ccc(NC(=O)Cn2nc(C)ccc2=O)cc1OC
cytotoxicity at 10 µM: 1.57%

O=C(CSC1CCc2ccccc2NC1=O)NCCc1ccco1 (configuration not stated)
cytotoxicity at 10 µM: -13%

COC(=O)c1ccc(OC)c(Cn2cc(N)cn2)c1
cytotoxicity at 10 µM: -7.8%

CC(C)(C)NC(=O)COc1ccc(CNCCOc2ccccn2)cc1
cytotoxicity at 10 µM: -3.76%

O=C1CN([C@@H]2CC[C@@H](NS(=O)(=O)c3ccccc3F)[C@H]2O)CCN1
cytotoxicity at 10 µM: 1.06%

CCc1cc(O)n2nc(C3CCCN3C(=O)c3ccccn3)cc2n1 (configuration not stated)
cytotoxicity at 10 µM: -0.805%

Nc1nc(C2CCN(C(=O)c3cnco3)CC2)cs1
cytotoxicity at 10 µM: -3%

Cc1nc(Nc2ncccn2)cc(C2CCCN2Cc2ncc[nH]2)n1 (configuration not stated)
cytotoxicity at 10 µM: -15.3%

Cc1ncsc1CN1C[C@@H](O)[C@](O)(CNC(=O)c2ccccn2)C1
cytotoxicity at 10 µM: -0.973%

COc1cc(F)ccc1NC(=O)NCCNC(=O)OC(C)(C)C
cytotoxicity at 10 µM: -3.97%

CC(C)CC1(C(=O)NCCc2nncn2C2CC2)CCC1
cytotoxicity at 10 µM: -1.06%

Cc1cc(C(=O)NC(C)Cc2cccc(Cl)c2)n(C)n1 (configuration not stated)
cytotoxicity at 10 µM: 10.9%

O=C(CNC(=O)C1(c2ccc(F)cc2F)CCC1)Nc1cccnc1
cytotoxicity at 10 µM: -5.82%

N#Cc1ccc(CN2CCCCC2Cn2cncn2)cc1 (configuration not stated)
cytotoxicity at 10 µM: -1.05%

NC(=O)C(NC(=O)CSCc1ccc(Cl)s1)c1ccccc1 (configuration not stated)
cytotoxicity at 10 µM: 9.12%

CC(c1nc(C2CC2)no1)N1CCN(CCn2ccccc2=O)CC1 (configuration not stated)
cytotoxicity at 10 µM: 25.8%

N#CCSCC(=O)NCC1CCCCC1
cytotoxicity at 10 µM: 8.32%

O=C(NCC1CCS(=O)(=O)C1)c1ccc(NC(=O)c2ccco2)cc1 (configuration not stated)
cytotoxicity at 10 µM: 3.25%

CCS(=O)(=O)CCSc1ccc(Cl)cc1
cytotoxicity at 10 µM: -1.13%

CCCN(CC(=O)N(C)C)C(=O)c1ccc(-c2nc(C)cs2)cc1
cytotoxicity at 10 µM: -15.7%

Cc1cc(Br)ccc1CNC(=O)C1(O)CCSCC1
cytotoxicity at 10 µM: 8.88%

COC(=O)CN(C(=O)c1ccco1)c1cccc(F)c1
cytotoxicity at 10 µM: -4.81%

CC(C)(C)CC(=O)NCC(=O)NS(=O)(=O)c1cccnc1
cytotoxicity at 10 µM: -3.13%

O=C1CC2(CCSC2)C(=O)N1CCCc1ccccc1 (configuration not stated)
cytotoxicity at 10 µM: 6.43%

Cn1c(NCCC(=O)N2CCCC2)c(C#N)c(=O)n(C)c1=O
cytotoxicity at 10 µM: -9.28%

CCCN(C(=O)CN1CCn2c(nnc2C2CC2)C1)C1=CCCCC1
cytotoxicity at 10 µM: 6.19%

CCN1CCC(NC(=O)CN2CCCC2Cn2cccn2)CC1 (configuration not stated)
cytotoxicity at 10 µM: 1.98%

CC(C)NC(=O)Nc1ccccc1CN1CCOCC1
cytotoxicity at 10 µM: 4.89%

O=C(Nc1ccnc(OC2CCOC2)c1)c1cccs1 (configuration not stated)
cytotoxicity at 10 µM: 5.42%

Cc1nn(CC(O)CN2CCc3ccccc3C2)c(=O)c2ccccc12 (configuration not stated)
cytotoxicity at 10 µM: 11.1%

CC(NC(=O)NCc1cscn1)c1ccc(N2CCOCC2)cc1 (configuration not stated)
cytotoxicity at 10 µM: -0.736%

CN(C)C(=O)Cc1nc(CN2CCCCC2Cn2cncn2)cs1 (configuration not stated)
cytotoxicity at 10 µM: -0.868%

COc1ccccc1NCC(=O)NCc1ccc(-c2ccn[nH]2)cc1
cytotoxicity at 10 µM: -1.99%

COc1cc(S(=O)(=O)Nc2cn[nH]c2)ccc1Br
cytotoxicity at 10 µM: -1.47%

NC(=O)C1CCN(C(=O)c2ccccc2OCc2ccncc2)CC1
cytotoxicity at 10 µM: 1.02%

CS(=O)(=O)NCc1ccc(NC(=O)CC2=CCCCC2)cc1
cytotoxicity at 10 µM: -2.48%

COc1cccc(NC(C(N)=O)c2ccc(Br)cc2)c1 (configuration not stated)
cytotoxicity at 10 µM: 11.3%

COCc1nc(CNc2cccc(-c3csc(C)n3)c2)cs1
cytotoxicity at 10 µM: 1.98%

O=C(Nc1ccccc1C(=O)N1CCCC1)NC1CCOCC1
cytotoxicity at 10 µM: -3.27%

CN(CC(F)(F)F)C(=O)CNC(=O)N1CCCC(C(F)(F)F)C1 (configuration not stated)
cytotoxicity at 10 µM: 0.601%

CN1CCN(C(=O)C2CC=CC2)c2ccccc21
cytotoxicity at 10 µM: 14.9%

O=C(Cc1cccc(F)c1)NC1CCCc2cn[nH]c21 (configuration not stated)
cytotoxicity at 10 µM: 16.5%

Cc1cccc(NS(=O)(=O)c2cnn(C)c2)c1C#N
cytotoxicity at 10 µM: -0.655%

CN(Cc1ccc(F)cc1F)CC(C)(CO)CO
cytotoxicity at 10 µM: -2.52%

Cn1nccc1NC(=O)CN1CCc2sccc2C1
cytotoxicity at 10 µM: 1.09%

CSC1(CNC(=O)N(C)Cc2ccc(Cl)s2)CCOCC1
cytotoxicity at 10 µM: 8.08%

Cc1ccc(C2CSCCN2C(=O)C2=CCCC2)o1 (configuration not stated)
cytotoxicity at 10 µM: -6.12%

Cn1cc(-c2csc(CN3CCOCC3)n2)cn1
cytotoxicity at 10 µM: -11.4%

CN1N=C(C(=O)N(Cc2ccco2)C2CC2)CCC1=O
cytotoxicity at 10 µM: -2.62%

COC[C@@]12CCC[C@@H]1CN(C(=O)N1CCCC1)C2
cytotoxicity at 10 µM: 7.9%

COCCC(=O)N1CC[C@@H]2O[C@@H](C)C[C@H]2C1
cytotoxicity at 10 µM: -2.78%

Cc1occc1C(=O)N1CC[C@@H](N2CCOCC2)[C@@H]1Cc1ccccc1
cytotoxicity at 10 µM: -4.09%

CCN(C)c1ncnc2c1CCN(Cc1ccoc1)CC2
cytotoxicity at 10 µM: -0.439%

O=c1[nH]c(-c2ccncc2)ncc1-c1ccnc(N2CCOCC2)n1
cytotoxicity at 10 µM: -1.2%

CCn1ccnc1CN(C)c1nc(-c2ccc(Cl)cc2)nc2c1CNC2
cytotoxicity at 10 µM: -12.7%

OCCCN1CCc2[nH]nc(C(c3ccccc3)c3ccccc3)c2C1
cytotoxicity at 10 µM: -0.869%

Cn1ccc2c(-c3cc(N)nc(N4CCOCC4)n3)ccnc21
cytotoxicity at 10 µM: -3.67%

COc1ccc2nc(CNC(=O)C3CC4(CCNCC4)CN3C)[nH]c2c1 (configuration not stated)
cytotoxicity at 10 µM: 0.488%

Cc1ccc2nc(C)c(C)c(C(=O)N3CCN(c4nccs4)CC3)c2c1
cytotoxicity at 10 µM: 3.96%

Cc1n[nH]c(CN2CCN(Cc3ccccc3)[C@@H]3CS(=O)(=O)C[C@@H]32)n1
cytotoxicity at 10 µM: -7.42%

CN(C)c1ccccc1C(=O)N1CCCC(c2ccc(C(=O)O)cc2)C1 (configuration not stated)
cytotoxicity at 10 µM: 16.2%

c1ccc(Cc2noc(-c3ccc(NCC4CCCOC4)nc3)n2)cc1 (configuration not stated)
cytotoxicity at 10 µM: -1.05%

COc1ccc(CN2CCCC3(CC2)CNC(=O)O3)cc1OC (configuration not stated)
cytotoxicity at 10 µM: 5.75%

Cc1nsc(NC(=O)NC2(CN3CCOCC3)CCCCC2)n1
cytotoxicity at 10 µM: -3.82%

CC(=O)N1CCC(NC(C)c2cnn(-c3ccc(F)cc3F)c2C)CC1 (configuration not stated)
cytotoxicity at 10 µM: -6.4%

CCCc1nccn1-c1cccc(C(C)O)c1 (configuration not stated)
cytotoxicity at 10 µM: 5.82%

Cc1cccc(CN2CCC(NS(C)(=O)=O)CC2)n1
cytotoxicity at 10 µM: 9.87%

CN(C)S(=O)(=O)N1CC[C@]2(O)CCN(Cc3cccc(F)c3)C[C@@H]2C1
cytotoxicity at 10 µM: -5.16%

N#Cc1cccc(N2CCCC3(CCC(=O)N(C4CCCC4)C3)C2)n1 (configuration not stated)
cytotoxicity at 10 µM: -0.0436%

CN(C)CC(C)(C)Cn1cnc(-c2ccccc2)c1-c1ncc[nH]1
cytotoxicity at 10 µM: 9.21%

O=C(NCc1cccnc1N1CCCC(O)C1)c1ccc2[nH]nnc2c1 (configuration not stated)
cytotoxicity at 10 µM: 11.4%

Cc1nn(C)c(C)c1CN(CCO)C(=O)C1COc2ccccc2C1 (configuration not stated)
cytotoxicity at 10 µM: -8.07%

Cc1ccc(C(=O)NCCC(C)C)cc1NS(C)(=O)=O
cytotoxicity at 10 µM: 10.9%

CCc1ccc(CN2CCC(CNS(=O)(=O)C3CC3)C2)nc1 (configuration not stated)
cytotoxicity at 10 µM: -4.69%

Cc1nc2c(cc1C(=O)Nc1ccccc1Cl)c(=O)n(C)c(=O)n2C
cytotoxicity at 10 µM: -5.06%

CCCc1cc(C(=O)N2C[C@@H](C)[C@](O)(C3CCC3)C2)[nH]n1
cytotoxicity at 10 µM: 10.1%

CCn1nc(C)c(CCNC(=O)C2CCCN(CC(N)=O)C2)c1C (configuration not stated)
cytotoxicity at 10 µM: -11.8%

Cc1ccc(NC(=O)C2=CN=S=N2)cc1
cytotoxicity at 10 µM: 3.51%

Cc1ccccc1C1(C(=O)NCCN(C)C)CCOCC1
cytotoxicity at 10 µM: -1.95%

Cc1nnc2n1CCN(C(=O)c1cc(Br)c(Cl)[nH]1)C2
cytotoxicity at 10 µM: -12.7%

CN(Cc1ccc(O)cc1)C(=O)NC1CCCN(c2ncccn2)C1 (configuration not stated)
cytotoxicity at 10 µM: -9.63%

CCc1nnc2n1CCN(C(=O)c1ccnc(N(C)C)c1)C2
cytotoxicity at 10 µM: -21%

Cc1nc(C2CCCN(C(=O)c3c(C)nn4cccnc34)C2)no1 (configuration not stated)
cytotoxicity at 10 µM: -7.62%

Cn1cc(C2CCCN2CCC(=O)N2CCc3sccc3C2)cn1 (configuration not stated)
cytotoxicity at 10 µM: -8.25%

COCCOc1ccccc1C(=O)N1CCCC(c2cc(C)[nH]n2)C1 (configuration not stated)
cytotoxicity at 10 µM: -22.6%

COc1ccc(CNC(C)c2ccc3[nH]c(=O)[nH]c3c2)cc1 (configuration not stated)
cytotoxicity at 10 µM: -5.04%

COc1ccc(C)cc1CNCc1ccc(-n2nc(C)cc2C)nc1
cytotoxicity at 10 µM: 0.813%

CCc1nccn1C1CCCN(C(=O)c2csc(COC)n2)C1 (configuration not stated)
cytotoxicity at 10 µM: -8.11%

NC(=O)N1CC2(CCNCC2)c2cc(Cl)ccc21
cytotoxicity at 10 µM: 1.79%

COc1cc(CN(CCCN(C)C)Cc2ccccn2)cc2c1OCO2
cytotoxicity at 10 µM: 1.44%

CCOC1COC2(CCN(Cc3cccnc3OC)CC2)C1 (configuration not stated)
cytotoxicity at 10 µM: -2.47%

Cc1ccc(CN2CCc3[nH]nc(C(=O)N4CCNC(=O)C4)c3C2)s1
cytotoxicity at 10 µM: 12%

CC[C@@H]1N(Cc2ccncc2)CCC[C@]12CCC(=O)N2C
cytotoxicity at 10 µM: 10.5%

COCC1CN(Cc2ccc(OC)cc2)Cc2nnn(CC3CC3)c21 (configuration not stated)
cytotoxicity at 10 µM: -2.47%

CC(C)c1nn(C)c(Cl)c1CNCc1ccc(N(C)C)nc1
cytotoxicity at 10 µM: -13.6%

CC(C)CN1CCC(N2CCC(C(=O)N(C)C)CC2)CC1
cytotoxicity at 10 µM: 16.9%

CC(C)(CN)NS(=O)(=O)c1cccc(F)c1F
cytotoxicity at 10 µM: -5.7%

COc1ccc(CC(=O)N2C[C@H]3CN(Cc4ccccn4)C[C@H]3C2)cc1
cytotoxicity at 10 µM: 3.5%

CNC(=O)[C@@]12CCO[C@@H]1CCN(Cc1scnc1C)C2
cytotoxicity at 10 µM: 6.12%

c1ccc(N2CC3(CCN(Cc4cccnc4)C3)C2)nc1
cytotoxicity at 10 µM: 1.11%
